Data: ChEMBL document CHEMBL3797060, “Discovery of 5-Chloro-1-(5-chloro-2-(methylsulfonyl)benzyl)-2-imino-1,2-dihydropyridine-3-carboxamide (TAK-259) as a Novel, Selective, and Orally Active α1D Adrenoceptor Antagonist with Antiurinary Frequency Effects: Reducing Human Ether-a-go-go-Related Gene (hERG) Liabilities” (J Med Chem, 2016)

What was measured:
[1] = target: T1, Alpha-1D adrenergic receptor (Homo sapiens, UniProt P25100); experiment: Displacement of 7-methoxy-[3H]-prazosin from human alpha1D adrenergic receptor expressed in CHO-K1 cell membranes incubated for 60 mins by liquid scintillation counting analysis
T1 sequence (P25100 whole entry): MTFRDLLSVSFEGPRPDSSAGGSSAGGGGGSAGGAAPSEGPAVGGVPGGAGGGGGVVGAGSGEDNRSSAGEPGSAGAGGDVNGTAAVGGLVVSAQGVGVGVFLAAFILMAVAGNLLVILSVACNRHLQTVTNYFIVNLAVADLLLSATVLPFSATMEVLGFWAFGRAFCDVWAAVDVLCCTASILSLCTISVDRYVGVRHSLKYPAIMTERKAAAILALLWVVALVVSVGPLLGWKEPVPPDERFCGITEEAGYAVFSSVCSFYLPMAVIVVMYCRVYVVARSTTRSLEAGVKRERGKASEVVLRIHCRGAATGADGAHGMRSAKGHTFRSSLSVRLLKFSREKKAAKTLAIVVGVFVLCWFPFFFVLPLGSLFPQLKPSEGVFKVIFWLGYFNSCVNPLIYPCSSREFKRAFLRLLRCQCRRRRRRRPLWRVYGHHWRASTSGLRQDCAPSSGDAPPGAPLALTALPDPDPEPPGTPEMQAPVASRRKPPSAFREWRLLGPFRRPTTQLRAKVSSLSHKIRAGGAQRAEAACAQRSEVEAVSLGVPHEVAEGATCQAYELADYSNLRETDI
Summary of the method: (§1)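 CHO-K1 stable-line membranes (10 µg protein), 2.5 nmol/L ligand, Tris-HCl pH 7.5 with MgCl2, EDTA and 0.5% BSA, 12 compound concentrations, room temperature. Filtered and counted; nonspecific binding with 10 µmol/L phentolamine. IC50 by logistic regression, converted to Ki by Cheng-Prusoff with Kd 0.93 (α1A), 0.35 (α1B), 0.26 (α1D) nmol/L. Triplicate mean, 95% CI.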

[2] = target: hERG (KCNH2) (Homo sapiens, UniProt Q12809); experiment: Inhibition of human ERG channel expressed in CHO cells assessed as peak tail current at 10 uM incubated for 5 mins by patch-clamp assay; type: cell-based; conditions: CHO cells expressing human ERG channel
Chain of hERG (KCNH2) (Q12809 whole entry): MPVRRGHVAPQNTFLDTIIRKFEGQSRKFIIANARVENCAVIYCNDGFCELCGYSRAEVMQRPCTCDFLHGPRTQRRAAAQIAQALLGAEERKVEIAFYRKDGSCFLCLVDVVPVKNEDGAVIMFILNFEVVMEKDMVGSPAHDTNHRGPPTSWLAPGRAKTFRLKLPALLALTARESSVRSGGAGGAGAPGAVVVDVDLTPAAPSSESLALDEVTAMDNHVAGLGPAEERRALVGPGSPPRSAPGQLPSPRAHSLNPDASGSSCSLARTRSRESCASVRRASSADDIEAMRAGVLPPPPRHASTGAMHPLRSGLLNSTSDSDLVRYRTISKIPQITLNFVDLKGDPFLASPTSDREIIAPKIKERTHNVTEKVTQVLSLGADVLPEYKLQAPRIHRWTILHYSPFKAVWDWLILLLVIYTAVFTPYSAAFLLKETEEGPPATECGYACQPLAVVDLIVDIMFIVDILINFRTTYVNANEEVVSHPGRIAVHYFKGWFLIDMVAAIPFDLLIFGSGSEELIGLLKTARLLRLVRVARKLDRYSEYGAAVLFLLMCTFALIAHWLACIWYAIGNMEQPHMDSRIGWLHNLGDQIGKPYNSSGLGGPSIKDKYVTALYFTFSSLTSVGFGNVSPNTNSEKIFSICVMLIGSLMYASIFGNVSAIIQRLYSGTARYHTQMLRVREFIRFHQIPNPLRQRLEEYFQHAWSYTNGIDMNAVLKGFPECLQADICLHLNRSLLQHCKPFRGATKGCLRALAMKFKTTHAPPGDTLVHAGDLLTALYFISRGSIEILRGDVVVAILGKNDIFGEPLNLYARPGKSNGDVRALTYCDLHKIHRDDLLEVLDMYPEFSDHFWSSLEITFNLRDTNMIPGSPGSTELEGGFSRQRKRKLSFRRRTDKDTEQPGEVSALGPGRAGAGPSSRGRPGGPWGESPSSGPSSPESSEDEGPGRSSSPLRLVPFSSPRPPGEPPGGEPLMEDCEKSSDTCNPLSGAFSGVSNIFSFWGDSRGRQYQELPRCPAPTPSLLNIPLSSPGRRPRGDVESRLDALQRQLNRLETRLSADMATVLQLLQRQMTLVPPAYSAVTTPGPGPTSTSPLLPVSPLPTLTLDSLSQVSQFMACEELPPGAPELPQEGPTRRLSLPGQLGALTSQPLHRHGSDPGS
Summary of the method: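 CHO cells stably expressing hERG, grown at 32 °C, 5% CO2 in Ham's F-12 with 10% FBS and 500 µg/mL Geneticin. Population patch clamp with PBS (Ca/Mg) outside, KCl/MgCl2/EGTA/HEPES pH 7.3 inside, amphotericin B perforation. Holding −80 mV, step to 40 mV 2 s, then −50 mV 2 s. Peak tail current taken before and after 5 min compound exposure, inhibition = 100 − post/pre×100, n = 3 or 4.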

[3] = target: T2, 5-hydroxytryptamine receptor 1A (Homo sapiens, UniProt P08908); experiment: Inhibition of 5-HT 1A receptor (unknown origin)
T2 sequence (P08908 whole entry): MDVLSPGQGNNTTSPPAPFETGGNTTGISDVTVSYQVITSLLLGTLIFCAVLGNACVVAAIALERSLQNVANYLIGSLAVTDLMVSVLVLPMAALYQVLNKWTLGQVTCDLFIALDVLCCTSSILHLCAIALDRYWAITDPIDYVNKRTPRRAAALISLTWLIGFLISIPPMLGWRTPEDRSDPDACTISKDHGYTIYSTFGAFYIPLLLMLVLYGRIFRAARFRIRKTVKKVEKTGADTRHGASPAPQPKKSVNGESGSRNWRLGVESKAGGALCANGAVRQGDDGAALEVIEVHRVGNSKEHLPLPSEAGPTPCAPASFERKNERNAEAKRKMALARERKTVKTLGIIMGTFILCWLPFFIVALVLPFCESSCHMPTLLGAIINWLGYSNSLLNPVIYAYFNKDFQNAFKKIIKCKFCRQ

[4] = target: T3, Alpha-1A adrenergic receptor (Homo sapiens, UniProt P35348); experiment: Displacement of 7-methoxy-[3H]-prazosin from human alpha1A adrenergic receptor expressed in CHO-K1 cell membranes incubated for 60 mins by liquid scintillation counting analysis; summary of the method: as §1
T3 sequence (P35348 whole entry): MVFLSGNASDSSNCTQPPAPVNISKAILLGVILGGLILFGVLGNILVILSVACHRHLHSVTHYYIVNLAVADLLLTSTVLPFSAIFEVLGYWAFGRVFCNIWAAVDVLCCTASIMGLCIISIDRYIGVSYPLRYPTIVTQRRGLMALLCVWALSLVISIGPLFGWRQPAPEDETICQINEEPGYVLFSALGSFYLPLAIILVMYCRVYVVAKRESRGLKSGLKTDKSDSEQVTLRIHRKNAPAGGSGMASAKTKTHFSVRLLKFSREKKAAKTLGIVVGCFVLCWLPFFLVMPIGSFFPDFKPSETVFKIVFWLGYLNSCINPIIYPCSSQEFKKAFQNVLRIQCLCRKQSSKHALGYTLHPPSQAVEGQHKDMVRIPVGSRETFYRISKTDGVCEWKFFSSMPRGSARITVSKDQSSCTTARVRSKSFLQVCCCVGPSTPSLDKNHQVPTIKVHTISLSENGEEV

[5] = target: T4, Alpha-1B adrenergic receptor (Homo sapiens, UniProt P35368); experiment: Displacement of 7-methoxy-[3H]-prazosin from human alpha1B adrenergic receptor expressed in CHO-K1 cell membranes incubated for 60 mins by liquid scintillation counting analysis; summary of the method: as §1
T4 sequence (P35368 whole entry): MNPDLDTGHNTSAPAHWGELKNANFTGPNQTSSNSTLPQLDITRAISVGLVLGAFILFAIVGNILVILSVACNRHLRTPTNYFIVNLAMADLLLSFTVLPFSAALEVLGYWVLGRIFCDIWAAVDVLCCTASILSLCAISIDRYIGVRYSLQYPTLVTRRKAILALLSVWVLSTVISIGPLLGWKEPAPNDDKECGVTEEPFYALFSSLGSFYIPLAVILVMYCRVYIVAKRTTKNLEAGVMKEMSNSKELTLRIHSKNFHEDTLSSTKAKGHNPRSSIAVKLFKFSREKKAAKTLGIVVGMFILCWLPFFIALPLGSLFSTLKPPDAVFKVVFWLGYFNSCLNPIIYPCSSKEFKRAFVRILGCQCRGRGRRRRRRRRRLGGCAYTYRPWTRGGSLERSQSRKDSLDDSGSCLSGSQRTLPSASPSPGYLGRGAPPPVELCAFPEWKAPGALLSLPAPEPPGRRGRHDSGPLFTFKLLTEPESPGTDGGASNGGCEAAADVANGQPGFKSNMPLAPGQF

[6] = Total clearance in rat at 0.1 mg/kg, iv administered via cassette dosing by LC/MS/MS analysis; type: ADME, organism-based; conditions: in vivo
Summary of the method: (§2)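 Cassette dosing iv at 0.1 mg/kg in DMA/1,3-butanediol (1:1) to fed rats. Blood collected after dosing and centrifuged to plasma, which was deproteinized and centrifuged; supernatant concentrations measured by LC/MS/MS.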

[7] = Cmax in rat at 1 mg/kg, po administered via cassette dosing by LC/MS/MS analysis; type: ADME, organism-based; parameters: dose 1 mg/kg, route oral; conditions: in vivo
Summary of the method: (§3)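 Fed rats dosed orally at 1 mg/kg as 0.5% methylcellulose suspension by cassette dosing; bioavailability also uses an iv arm of 0.1 mg/kg in DMA/1,3-butanediol (1:1). Plasma obtained from blood by centrifugation, deproteinized, and measured by LC/MS/MS. Values are averages of three rats.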

[8] = AUC in rat at 1 mg/kg, po administered via cassette dosing by LC/MS/MS analysis; type: ADME, organism-based; conditions: in vivo; summary of the method: as §3
[9] = Mean residence time in rat at 1 mg/kg, po administered via cassette dosing by LC/MS/MS analysis; type: ADME, organism-based; conditions: in vivo; summary of the method: as §3
[10] = system: Rattus norvegicus; experiment: Inhibition of nonvoiding contractions during urinary storage phase in iv dosed Wistar rat with bladder outlet obstruction after 10 mins by cystometrogram; type: functional
[11] = system: Urinary bladder; experiment: Inhibition of (R)-(-)-phenylephrine hydrochloride-induced contractions in Wistar rat bladder with outlet obstruction treated every 30 minutes post (R)-(-)-phenylephrine hydrochloride challenge; type: functional
[12] = system: Rattus norvegicus; experiment: Reduction of urinary frequency in po dosed Sprague-Dawley rat with cyclophosphamide-induced cystitis assessed as increased voiding intervals administered at voiding intervals less <7.2 mins measured after 5 to 35 mins by cystometrogram; type: functional; conditions: Urine, read-out: MED
[13] = organism: Homo sapiens; experiment: Selectivity ratio of Ki for human alpha1B adrenergic receptor to Ki for human alpha1D adrenergic receptor
Summary of the method: (§4)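 Membranes from CHO-K1 cells stably expressing human α1A, α1B or α1D receptors (10 µg protein) incubated 60 min at room temperature with 2.5 nmol/L 7-methoxy[3H]-prazosin and 12 compound concentrations in Tris-HCl pH 7.5 buffer with MgCl2, EDTA, 0.5% BSA. Bound counts taken after filtration; nonspecific binding defined with 10 µmol/L phentolamine.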

[14] = Oral bioavailability in rat at 1 mg/kg administered via cassette dosing by LC/MS/MS analysis; type: ADME, organism-based; conditions: in vivo; summary of the method: as §3
[15] = organism: Homo sapiens; experiment: Selectivity ratio of Ki for human alpha1A adrenergic receptor to Ki for human alpha1D adrenergic receptor; summary of the method: as §4
[16] = Volume of distribution at steady state in rat at 0.1 mg/kg, iv administered via cassette dosing by LC/MS/MS analysis; type: ADME, organism-based; conditions: in vivo, read-out: Vdss; summary of the method: as §2

Row | SMILES | Ki [1] [nM] | inhibition at 5 min, 10 µM [2] [%] | other results
1 | N=c1c(C(N)=O)cc(Br)cn1Cc1ccccc1 | 160 | – | –
2 | N=c1c(C(N)=O)cc(Cl)cn1Cc1ccccc1 | 30 | – | IC50 [3]: > 1000 nM; Ki [4]: > 2700 nM; Ki [5]: > 1200 nM
3 | N#Cc1ccc(Cn2cc(Cl)cc(C(N)=O)c2=N)cc1Cl | 11 | 74 | –
4 | CN(C)C(=O)c1cc(Cl)cn(Cc2ccccc2)c1=N | > 940 | – | –
5 | COc1cccc(Cn2cc(Cl)cc(C(N)=O)c2=N)c1 | 8.7 | – | –
6 | N=c1c(C(N)=O)cc(Cl)cn1Cc1cccc(Cl)c1 | 2.6 | 47 | –
7 | N#Cc1cccc(Cn2cc(Cl)cc(C(N)=O)c2=N)c1 | 10 | – | –

Now from value to compound, other results behind:

Row | Ki [1] [nM] | SMILES | inhibition at 5 min, 10 µM [2] [%] | other results
8 | 9.4 | CS(=O)(=O)c1ccc(Cn2cc(Cl)cc(C(N)=O)c2=N)cc1Cl | 13 | –
9 | 65 | N=c1c(C(N)=O)cc(Cl)cn1Cc1ccc(C(N)=O)c(Cl)c1 | 10 | –
10 | 3.4 | CC(c1cccc(C#N)c1)n1cc(Cl)cc(C(N)=O)c1=N (configuration not stated) | 32 | –
11 | 0.86 | N#Cc1cc(Cl)cc(Cn2cc(Cl)cc(C(N)=O)c2=N)c1 | 71 | –
12 | 1.1 | CS(=O)(=O)c1ccc(Cl)cc1Cn1cc(Cl)cc(C(N)=O)c1=N | 16 | clearance [6]: 39.9 mL/min/kg; Cmax [7]: 60.2 ng/mL; AUC [8]: 358 ng·h/mL; MRT [9]: 4.53 h; inhibition [10]: Dose-dependent effect; ED50 ([10]; read-out: ID50 (the source's name)): 1.3 µg/kg; inhibition [11]: Dose-dependent effect; IC30 ([11]; 0.5 h): 12 nM; minimal effective dose [12]: 10 µg/kg; Ratio Ki [13]: 800; bioavailability [14]: 84.5%; Ratio Ki [15]: 200; Vd [16]: 4.43 L/kg
13 | 8.5 | N#Cc1ccc(Cl)cc1Cn1cc(Cl)cc(C(N)=O)c1=N | 59 | –
14 | > 940 | NC(=O)c1cc(Cl)cn(Cc2ccccc2)c1=O | – | –
15 | 4.8 | CS(=O)(=O)c1cc(Cl)cc(Cn2cc(Cl)cc(C(N)=O)c2=N)c1 | 14 | –
16 | 52 | CS(=O)(=O)c1cccc(Cn2cc(Cl)cc(C(N)=O)c2=N)c1 | – | –
17 | > 940 | N=c1c(C(N)=O)cc(Cl)cn1-c1ccccc1 | – | –
